Results from ChEMBL document CHEMBL1140298, “Identification of borinic esters as inhibitors of bacterial cell growth and bacterial methyltransferases, CcrM and MenH” (2005).
Converted amounts (≈) assume the structure as drawn. The source made the active and inactive calls. The calls are words filed in the database; no cut-off is given here.

How the values were obtained:
Haemophilus influenzae = test: Antibacterial activity against Haemophilus influenzae ATCC 4976; assay type: functional
Outline: (§1)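 MIC determined following NCCLS guidelines.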

[1] = system: Staphylococcus epidermidis; test: Antibacterial activity against Staphylococcus epidermidis ATCC 12228; assay type: functional; outline: as §1
Francisella tularensis = test: Antibacterial activity against Francisella tularensis; assay type: functional
Outline: (§2)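 MIC read-out, determined according to NCCLS guidelines.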

[2] = system: Mycobacterium tuberculosis; test: Antibacterial activity against Mycobacterium tuberculosis H37Rv; assay type: functional; outline: as §2
Enterococcus faecium = test: Antibacterial activity against Enterococcus faecium CT26; assay type: functional; outline: as §1
[3] = system: Yersinia pseudotuberculosis; test: Antibacterial activity against Yersinia pseudotuberculosis ATCC 29833; assay type: functional; outline: as §2
Caulobacter vibrioides [4] = test: Antibacterial activity against Caulobacter crescentus after 18 hrs; assay type: functional
Bacillus subtilis = test: Antibacterial activity against Bacillus subtilis ATCC 23857; assay type: functional; outline: as §1
Enterococcus faecalis = test: Antibacterial activity against Enterococcus faecalis ATCC 29212; assay type: functional; outline: as §1
Staphylococcus aureus = test: Antibacterial activity against Staphylococcus aureus ATCC 29213; assay type: functional; outline: as §1
Caulobacter vibrioides [5] = test: Inhibition of Caulobacter crescentus DNA methyltransferase CcrM assessed as transfer of [3H-Me] to DNA at 100 uM relative to control
Outline: (§3)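 Inhibitor at 100 uM; methyl transfer from [3H-Me]-AdoMet to DNA substrate measured, expressed as percent of activity without inhibitor.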

Moraxella catarrhalis = test: Antibacterial activity against Moraxella catarrhalis; assay type: functional; outline: as §1
Bacillus anthracis = test: Antibacterial activity against Bacillus anthracis; assay type: functional; outline: as §2
[6] = target: T1, Demethylmenaquinone methyltransferase (Bacillus subtilis (strain 168)) (UniProt P31113); test: Inhibition of Bacillus subtilis MenH methyltransferase assessed as {3H-Me] to DNA at 100 uM relative control
T1 sequence (whole entry): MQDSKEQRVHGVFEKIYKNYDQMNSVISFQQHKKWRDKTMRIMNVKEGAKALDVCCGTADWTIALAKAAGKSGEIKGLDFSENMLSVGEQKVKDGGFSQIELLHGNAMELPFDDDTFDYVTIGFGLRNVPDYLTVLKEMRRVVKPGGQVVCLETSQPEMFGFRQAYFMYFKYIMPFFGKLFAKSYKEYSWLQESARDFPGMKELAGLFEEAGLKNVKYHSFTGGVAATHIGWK
Outline: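 Lysate of E. coli JM109 overexpressing B. subtilis MenH (IPTG 1 mM induction, sonicated) in 0.1 M Tris-HCl pH 8.0, 10 mM MgCl2, 10 mM DTT, 1 uM FPP, 1 uM 1,4-dihydroxy-2-naphthoic acid, 1 uM IPP, 20 uM AdoMet plus [3H]-AdoMet; inhibitor 100 uM final; 37 °C 1 h; acid-methanol quench, hexane/2-propanol extraction, scintillation counting; triplicate; % of no-inhibitor activity.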

Escherichia coli = test: Inhibition of Escherichia coli DNA methyltransferase Dam assessed as transfer of [3H-Me] to DNA at 100 uM relative to control; outline: as §3

Compound | MIC (Haemophilus influenzae) | MIC [1] | MIC (Francisella tularensis) | MIC [2] | MIC (Enterococcus faecium) | MIC [3] | MIC (Caulobacter vibrioides [4]) | MIC (Bacillus subtilis) | MIC (Enterococcus faecalis) | MIC (Staphylococcus aureus) | Activity (Caulobacter vibrioides [5]) | MIC (Moraxella catarrhalis) | MIC (Bacillus anthracis) | inhibition [6] | Activity (Escherichia coli)
Clc1ccc(B(Oc2ccc(Cl)c3cccnc23)c2ccc(Cl)cc2)cc1 | 0.25 mg/L (≈ 0.606 µM) | 0.25 mg/L (≈ 0.606 µM) | 0.01 mg/L (≈ 0.0242 µM) | 0.62 mg/L (≈ 1.5 µM) | 2 mg/L (≈ 4.85 µM) | 8 mg/L (≈ 19.4 µM) | 2.6 mg/L (≈ 6.3 µM) | 32 mg/L (≈ 77.6 µM) | 32 mg/L (≈ 77.6 µM) | 0.5 mg/L (≈ 1.21 µM) | Active | ≤ 0.125 mg/L | 5.3 mg/L (≈ 12.8 µM) | – | –
C=CB(Oc1cccc2cccnc12)c1cccc(C#N)c1 | 2 mg/L (≈ 7.04 µM) | 1 mg/L (≈ 3.52 µM) | 8 mg/L (≈ 28.2 µM) | 0.62 mg/L (≈ 2.18 µM) | 2 mg/L (≈ 7.04 µM) | 32 mg/L (≈ 113 µM) | – | 4 mg/L (≈ 14.1 µM) | 8 mg/L (≈ 28.2 µM) | 1 mg/L (≈ 3.52 µM) | – | 2 mg/L (≈ 7.04 µM) | 8 mg/L (≈ 28.2 µM) | – | –
Clc1ccc(B(Oc2cccc3cccnc23)c2ccc(Cl)cc2)cc1 | 8 mg/L (≈ 21.2 µM) | 2 mg/L (≈ 5.29 µM) | 0.03 mg/L (≈ 0.0794 µM) | 0.31 mg/L (≈ 0.82 µM) | 4 mg/L (≈ 10.6 µM) | 64 mg/L (≈ 169 µM) | 4 mg/L (≈ 10.6 µM) | 2 mg/L (≈ 5.29 µM) | 4 mg/L (≈ 10.6 µM) | 2 mg/L (≈ 5.29 µM) | Active | 2 mg/L (≈ 5.29 µM) | 6.25 mg/L (≈ 16.5 µM) | – | –
Cc1ccc2cccc(OB(c3ccc(Cl)cc3)c3ccc(Cl)cc3)c2n1 | – | 8 mg/L (≈ 20.4 µM) | 6 mg/L (≈ 15.3 µM) | – | 16 mg/L (≈ 40.8 µM) | – | 2 mg/L (≈ 5.1 µM) | – | 32 mg/L (≈ 81.6 µM) | 16 mg/L (≈ 40.8 µM) | Active | – | – | – | –
C=CB(Oc1cccc2cccnc12)c1ccccc1Cl | 2 mg/L (≈ 6.81 µM) | 1 mg/L (≈ 3.41 µM) | 16 mg/L (≈ 54.5 µM) | 0.31 mg/L (≈ 1.06 µM) | 2 mg/L (≈ 6.81 µM) | 32 mg/L (≈ 109 µM) | – | 4 mg/L (≈ 13.6 µM) | 64 mg/L (≈ 218 µM) | 2 mg/L (≈ 6.81 µM) | – | 1 mg/L (≈ 3.41 µM) | – | – | –
C=CB(Oc1cccc2cccnc12)c1cccc(Cl)c1 | 4 mg/L (≈ 13.6 µM) | 1 mg/L (≈ 3.41 µM) | – | 0.62 mg/L (≈ 2.11 µM) | 4 mg/L (≈ 13.6 µM) | 16 mg/L (≈ 54.5 µM) | – | 4 mg/L (≈ 13.6 µM) | 64 mg/L (≈ 218 µM) | 2 mg/L (≈ 6.81 µM) | – | 4 mg/L (≈ 13.6 µM) | 8 mg/L (≈ 27.3 µM) | 50% | –
C=CB(Oc1cccc2cccnc12)c1ccc(Cl)cc1 | 2 mg/L (≈ 6.81 µM) | 1 mg/L (≈ 3.41 µM) | – | 0.62 mg/L (≈ 2.11 µM) | 4 mg/L (≈ 13.6 µM) | 32 mg/L (≈ 109 µM) | – | 4 mg/L (≈ 13.6 µM) | > 64 mg/L | 2 mg/L (≈ 6.81 µM) | – | 1 mg/L (≈ 3.41 µM) | – | – | –
Fc1ccc(B(Oc2cccc3cccnc23)c2ccc(F)cc2)cc1 | 4 mg/L (≈ 11.6 µM) | 2 mg/L (≈ 5.79 µM) | – | 0.62 mg/L (≈ 1.8 µM) | 32 mg/L (≈ 92.7 µM) | – | 12.5 mg/L (≈ 36.2 µM) | – | 32 mg/L (≈ 92.7 µM) | 4 mg/L (≈ 11.6 µM) | – | 2 mg/L (≈ 5.79 µM) | – | – | –
C=CB(Oc1cccc2cccnc12)c1ccccc1 | 16 mg/L (≈ 61.7 µM) | 1 mg/L (≈ 3.86 µM) | – | – | 4 mg/L (≈ 15.4 µM) | 32 mg/L (≈ 123 µM) | – | – | > 64 mg/L | 2 mg/L (≈ 7.72 µM) | – | 2 mg/L (≈ 7.72 µM) | – | – | –
C=CB(Oc1cccc2cccnc12)c1ccc(F)c(Cl)c1 | 4 mg/L (≈ 12.8 µM) | 1 mg/L (≈ 3.21 µM) | – | 0.62 mg/L (≈ 1.99 µM) | 2 mg/L (≈ 6.42 µM) | 32 mg/L (≈ 103 µM) | – | 4 mg/L (≈ 12.8 µM) | 32 mg/L (≈ 103 µM) | 2 mg/L (≈ 6.42 µM) | – | 2 mg/L (≈ 6.42 µM) | – | – | –
Clc1cccc(B(Oc2cccc3cccnc23)c2cccc(Cl)c2)c1 | 8 mg/L (≈ 21.2 µM) | 2 mg/L (≈ 5.29 µM) | 0.01 mg/L (≈ 0.0265 µM) | 0.62 mg/L (≈ 1.64 µM) | 4 mg/L (≈ 10.6 µM) | 32 mg/L (≈ 84.6 µM) | – | 2 mg/L (≈ 5.29 µM) | 32 mg/L (≈ 84.6 µM) | 1 mg/L (≈ 2.65 µM) | Active | 2 mg/L (≈ 5.29 µM) | 6.25 mg/L (≈ 16.5 µM) | – | –
Clc1ccc(C(Oc2cccc3cccnc23)c2ccc(Cl)cc2)cc1 | > 64 mg/L | > 64 mg/L | – | > 5 mg/L | > 64 mg/L | > 64 mg/L | – | > 64 mg/L | > 64 mg/L | > 64 mg/L | inactive | – | – | – | inactive
C=CB(Oc1cccc2cccnc12)c1cccc(F)c1 | 2 mg/L (≈ 7.22 µM) | 1 mg/L (≈ 3.61 µM) | 16 mg/L (≈ 57.7 µM) | 0.31 mg/L (≈ 1.12 µM) | 2 mg/L (≈ 7.22 µM) | 32 mg/L (≈ 115 µM) | – | 2 mg/L (≈ 7.22 µM) | > 64 mg/L | 2 mg/L (≈ 7.22 µM) | – | 1 mg/L (≈ 3.61 µM) | 8 mg/L (≈ 28.9 µM) | – | –
